Data from ChEMBL document CHEMBL4715780, “Biological evaluation of tetracationic compounds based on two 1,4-diazabicyclo[2.2.2]octane moieties connected by different linkers” (Bioorg Med Chem, 2016).

Legend:
Staphylococcus aureus [1] = assay: Bactericidal activity against […] Staphylococcus aureus ATCC 25923 assessed as colony forming unit at 2.5 ug/ml measured at 8 hrs by time kill assay (reference value: 2.7 x 10^8 CFU/ml); assay type: functional; settings: dose 2.5 µg/ml
Outline: (§1)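 S. aureus overnight culture was adjusted in MHB to ~8 × 10⁵ CFU/mL. Compound was added and the mixture incubated at 37 °C with shaking (580 rpm) for 22 h. Aliquots were plated for colony counts at 2, 4, 6, 8 and 22 h, with a quantification limit of 100 CFU/mL. Runs were done in triplicate.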

Pseudomonas aeruginosa [2] = assay: Bactericidal activity against Pseudomonas aeruginosa ATCC 9027 assessed as reduction in colony forming unit at 2.5 ug/ml measured at 2 hrs by time kill assay relative to control; assay type: functional; design: scale not given: the % may be the effect or the level left; settings: dose 2.5 µg/ml
Outline: (§2)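 Overnight Pseudomonas aeruginosa culture adjusted in Mueller–Hinton broth to about 2.5 × 10⁵ CFU/mL. Compound added at 2.5, 5 or 10 µg/mL, then incubated at 37 °C with shaking (580 rpm) for 22 h. Viable colonies counted on plates at 2, 4, 6, 8 and 22 h. Quantification limit 100 CFU/mL; triplicate.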

Staphylococcus aureus [3] = assay: Antibacterial activity against methicillin-resistant Staphylococcus aureus CEMTC 1695 assessed as bacterial growth inhibition by CLSI protocol based serial microdilution method; assay type: functional
Pseudomonas aeruginosa [4] = assay: Bactericidal activity against Pseudomonas aeruginosa ATCC 9027 assessed as colony forming unit at 10 ug/ml measured at 8 hrs by time kill assay (reference value: 2.7 x 10^8 CFU/ml); assay type: functional; settings: dose 10 µg/ml; outline: as §2
Staphylococcus aureus [5] = assay: Antibacterial activity against methicillin-resistant Staphylococcus aureus CEMTC 1733 assessed as bacterial growth inhibition by CLSI protocol based serial microdilution method; assay type: functional
Enterococcus faecalis [6] = assay: Antibacterial activity against Enterococcus faecalis ATCC 51299 assessed as concentration required to inhibit visible growth by CLSI protocol based serial microdilution method; assay type: functional
[7] = Selectivity index, ratio of CC50 for HEK293T cells assessed as reduction in cell viability measured after 24 hrs by MTT assay to MIC for Pseudomonas aeruginosa ATCC 9027 assessed as bacterial growth inhibition by CLSI protocol based serial microdilution method; assay type: toxicity; settings: human, read-out: Selectivity Index
Staphylococcus aureus [8] = assay: Antibacterial activity against […] Staphylococcus aureus ATCC 25923 assessed as bacterial growth inhibition by CLSI protocol based serial microdilution method; assay type: functional
Staphylococcus aureus [9] = assay: Bactericidal activity against […] Staphylococcus aureus ATCC 25923 assessed as colony forming unit at 1.25 ug/ml measured at 22 hrs by time kill assay (reference value: 2.9 x 10^9 CFU/ml); assay type: functional; settings: dose 1.25 µg/ml; outline: as §1
Staphylococcus aureus [10] = assay: Bactericidal activity against […] Staphylococcus aureus ATCC 25923 assessed as colony forming unit at 1.25 ug/ml measured at 2 hrs by time kill assay (reference value: 10^6 CFU/ml); assay type: functional; settings: dose 1.25 µg/ml; outline: as §1
Pseudomonas aeruginosa [11] = assay: Bactericidal activity against Pseudomonas aeruginosa ATCC 9027 assessed as reduction in colony forming unit at 2.5 ug/ml measured at 4 hrs by time kill assay relative to control; assay type: functional; design: scale not given: the % may be the effect or the level left; settings: dose 2.5 µg/ml; outline: as §2
Pseudomonas aeruginosa [12] = assay: Antibacterial activity against Pseudomonas aeruginosa ATCC 9027 assessed as concentration required to inhibit visible growth by CLSI protocol based serial microdilution method; assay type: functional
Pseudomonas aeruginosa [13] = assay: Bactericidal activity against Pseudomonas aeruginosa ATCC 9027 assessed as colony forming unit at 2.5 ug/ml measured at 22 hrs by time kill assay (reference value: 1.7 x 10^9 CFU/ml); assay type: functional; settings: dose 2.5 µg/ml; outline: as §2
Enterococcus faecalis [14] = assay: Antibacterial activity against Enterococcus faecalis ATCC 51299 assessed as bacterial growth inhibition by CLSI protocol based serial microdilution method; assay type: functional
Pseudomonas aeruginosa [15] = assay: Bactericidal activity against Pseudomonas aeruginosa ATCC 9027 assessed as colony forming unit at 10 ug/ml measured at 22 hrs by time kill assay (reference value: 1.7 x 10^9 CFU/ml); assay type: functional; settings: dose 10 µg/ml; outline: as §2
Candida albicans [16] = assay: Antifungal activity against Candida albicans CEMTC 34 assessed as fungal growth inhibition by CLSI protocol based serial microdilution method; assay type: functional
Outline: (§3)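 Candida albicans grown in Sabouraud dextrose broth with two-fold serial compound dilutions from water stocks; final inoculum about 5 × 10⁵ CFU/mL. Incubated at 37 °C with orbital shaking (580 rpm). MIC is the lowest concentration preventing growth, by absorbance at 595 nm. MFC is the lowest concentration with no visible growth. Duplicates in two separate experiments.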

Salmonella typhimurium = assay: Antibacterial activity against Salmonella enterica ATCC 14028 assessed as bacterial growth inhibition by CLSI protocol based serial microdilution method; assay type: functional, Salmonella enterica subsp. enterica serovar Typhimurium
Pseudomonas aeruginosa [17] = assay: Bactericidal activity against Pseudomonas aeruginosa ATCC 9027 assessed as reduction in colony forming unit at 10 ug/ml measured at 4 hrs by time kill assay relative to control; assay type: functional; design: scale not given: the % may be the effect or the level left; settings: dose 10 µg/ml; outline: as §2
Pseudomonas aeruginosa [18] = assay: Bactericidal activity against Pseudomonas aeruginosa ATCC 9027 assessed as colony forming unit at 2.5 ug/ml measured at 2 hrs by time kill assay (reference value: 3.6 x 10^5 CFU/ml); assay type: functional; settings: dose 2.5 µg/ml; outline: as §2
Staphylococcus aureus [19] = assay: Antibacterial activity against methicillin-resistant Staphylococcus aureus CEMTC 1850 assessed as bacterial growth inhibition by CLSI protocol based serial microdilution method; assay type: functional
[20] = Selectivity index, ratio of CC50 for HEK293T cells assessed as reduction in cell viability measured after 24 hrs by MTT assay to MIC for Escherichia coli ATCC 25922 assessed as bacterial growth inhibition by CLSI protocol based serial microdilution method; assay type: toxicity; settings: human, read-out: Selectivity Index
Candida albicans [21] = assay: Antifungal activity against Candida albicans CEMTC 34 assessed as concentration required to inhibit visible growth by CLSI protocol based serial microdilution method; assay type: functional; outline: as §3
Pseudomonas aeruginosa [22] = assay: Bactericidal activity against Pseudomonas aeruginosa ATCC 9027 assessed as colony forming unit at 2.5 ug/ml measured at 6 hrs by time kill assay (reference value: 10^8 CFU/ml); assay type: functional; settings: dose 2.5 µg/ml; outline: as §2
Influenza A virus = assay: Antiviral activity against Influenza A virus (A/Puerto Rico/8/34 (H1N1) infected in MDCK cells assessed as decrease in viral titer preincubated for 1 hr followed by viral infection and cultivated for 48 hrs followed by supernatant transferred to chicken erythrocyte for 1 hr followed by measuring ability to cause positive hemagglutination; assay type: functional, organism-based; settings: A/Puerto Rico/8/1934(H1N1)
Outline: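 MDCK monolayers in MEM were pre-incubated with compound for 1 h at 37 °C, then infected with 10-fold virus dilutions (10⁻¹–10⁻⁶) and held 48 h at 37 °C, 5% CO₂. Supernatant was mixed with an equal volume of 1% chicken erythrocytes, 60 min at room temperature. Titre was taken from the highest dilution giving full agglutination (log₁₀ EID₅₀). Triplicate per concentration.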

Staphylococcus aureus [23] = assay: Antibacterial activity against methicillin-resistant Staphylococcus aureus CEMTC 1732 assessed as bacterial growth inhibition by CLSI protocol based serial microdilution method; assay type: functional
[24] = Selectivity index, ratio of CC50 for HEK293T cells assessed as reduction in cell viability measured after 24 hrs by MTT assay to MIC for Proteus vulgaris ATCC 6380 assessed as bacterial growth inhibition by CLSI protocol based serial microdilution method; assay type: toxicity; settings: human, read-out: Selectivity Index
Staphylococcus aureus [25] = assay: Bactericidal activity against […] Staphylococcus aureus ATCC 25923 assessed as colony forming unit at 2.5 ug/ml measured at 2 hrs by time kill assay (reference value: 10^6 CFU/ml); assay type: functional; settings: dose 2.5 µg/ml; outline: as §1

Row | Structure (SMILES) | Activity (Staphylococcus aureus [1]) [CFU/ml] | Activity (Pseudomonas aeruginosa [2]) | MIC (Staphylococcus aureus [3]) [µg/mL] | Activity (Pseudomonas aeruginosa [4]) [CFU/ml] | MIC (Staphylococcus aureus [5]) [µg/mL] | MBC (Enterococcus faecalis [6]) [µg/mL] | selectivity ratio at 24 h [7] | MIC (Staphylococcus aureus [8]) [µg/mL] | Activity (Staphylococcus aureus [9]) [CFU/ml] | Activity (Staphylococcus aureus [10]) [CFU/ml] | Activity (Pseudomonas aeruginosa [11]) | MBC (Pseudomonas aeruginosa [12]) [µg/mL] | Activity (Pseudomonas aeruginosa [13]) [CFU/ml] | MIC (Enterococcus faecalis [14]) [µg/mL] | Activity (Pseudomonas aeruginosa [15]) [CFU/ml] | MIC (Candida albicans [16]) [µg/mL] | MIC (Salmonella typhimurium) [µg/mL] | Activity (Pseudomonas aeruginosa [17]) | Activity (Pseudomonas aeruginosa [18]) [CFU/ml] | MIC (Staphylococcus aureus [19]) [µg/mL] | other results
1 | CCCCCCCCCCCC[N+]12CC[N+](CCC[N+]34CC[N+](CCCCCCCCCCCC)(CC3)CC4)(CC1)CC2 | <100 | >=99.9% | 1 | <100 | 1 | 3.1 | 4 | 0.3 | <100 | <100 | >=99.9% | 3.1 | <100 | 1.6 | <100 | 3.1 | 1.6 | >=99.9% | 330 | 1 | selectivity ratio at 24 h [20]: 4; MFC (Candida albicans [21]): 6.3 µg/mL; Activity (Pseudomonas aeruginosa [22]): <100 CFU/ml; EC50 (Influenza A virus): 1.9 µg/mL; MIC (Staphylococcus aureus [23]): 0.5 µg/mL; selectivity ratio at 24 h [24]: < 1; Activity (Staphylococcus aureus [25]): 330 CFU/ml
2 | CCCCCCCCCCCC[N+]12CC[N+](Cc3ccccc3C[N+]34CC[N+](CCCCCCCCCCCC)(CC3)CC4)(CC1)CC2 | <100 | >=90% | 1 | <100 | 1 | 1.6 | 3 | 0.6 | <100 | <670 | >=99.9% | 3.1 | 100 | 0.8 | <100 | 3.1 | 16 | >=99.9% | 6800 | 0.5 | selectivity ratio at 24 h [20]: 3; MFC (Candida albicans [21]): 6.3 µg/mL; Activity (Pseudomonas aeruginosa [22]): <100 CFU/ml; EC50 (Influenza A virus): 1 µg/mL; MIC (Staphylococcus aureus [23]): 0.5 µg/mL; selectivity ratio at 24 h [24]: < 1; Activity (Staphylococcus aureus [25]): 1000 CFU/ml
